{"data": "Measurements from different studies", "INSR": "Insulin receptor (INSR, Homo sapiens, UniProt P06213)", "note": "Each line is one published result; the experiments were not run side by side."}
{"Compound": "CNC(=O)c1ccccc1Nc1cc(Nc2ccc(N3CCOCC3)cc2OC)ncc1C(F)(F)F", "target": "INSR", "observed": "enzyme activity", "mode": "inhibitor", "concentration": "1 µM", "measurement": "inhibition", "value": "> 50%"}
{"Compound": "Cc1nc(C2CCN(C(=O)c3ccc(OC(F)(F)F)cc3N)CC2)c2ncc(N3CCN(C)CC3)cc2n1", "target": "INSR", "observed": "cell-free assay", "technique": "competition with immobilised ligand", "concentration": "1 µM", "measurement": "remaining binding", "value": "93%"}
{"Compound": "Cc1ccc(Nc2nccc(N(C)c3ccc4c(C)n(C)nc4c3)n2)cc1S(N)(=O)=O", "target": "INSR", "observed": "enzyme activity", "mode": "inhibitor", "concentration": "0.3 µM", "measurement": "inhibition", "value": "6%"}
{"Compound": "Cc1ccc(C(=O)NCc2ccsc2)cc1C#Cc1cn(C(C)C)c2ncnc(N)c12", "target": "INSR", "observed": "enzyme activity", "mode": "inhibitor", "concentration": "1 µM", "measurement": "activity vs control", "value": "82%"}
{"Compound": "COc1cc(/C=C/C(=O)CC(=O)/C=C/c2ccc(O)c(OC)c2)ccc1O", "target": "INSR", "observed": "enzyme activity", "mode": "inhibitor", "concentration": "1 µM", "measurement": "activity vs control", "value": "46%"}
{"Compound": "COc1cc2ncnc(Nc3ccc(Oc4ccccc4)cc3C)c2cc1OC", "target": "INSR", "observed": "enzyme activity", "mode": "inhibitor", "concentration": "1 µM", "measurement": "inhibition", "value": "-1%"}
{"Compound": "CN1CC(Oc2cnc(C#N)cc2-c2ccn3nc(NC(=O)C4CC4)cc3c2)C1", "target": "Insulin receptor, phosphorylated (INSR, Homo sapiens, UniProt P06213)", "observed": "enzyme activity", "mode": "inhibitor", "concentration": "1 µM", "measurement": "inhibition", "value": "1%"}
{"Compound": "O=C(NC[C@@H]1[C@H]2CN(C(=O)OCc3cc(C(F)(F)F)cc(C(F)(F)F)c3)C[C@@H]12)c1ccc2[nH]nnc2c1", "target": "INSR", "observed": "cell-free assay", "technique": "competition with immobilised ligand", "concentration": "1 µM", "measurement": "remaining binding", "value": "83%"}
{"Compound": "CNCc1ccc(-c2cc(-c3nc(-c4ccc(S(=O)(=O)C(C)C)cc4)cnc3N)on2)cc1", "target": "INSR", "observed": "enzyme activity", "mode": "inhibitor", "concentration": "2 µM", "measurement": "inhibition", "value": "0%"}
{"Compound": "CNc1cccc2cc(C(=O)Nc3ccc(C(=O)O)cc3)c(=O)[nH]c12", "target": "INSR", "observed": "enzyme activity", "mode": "inhibitor", "concentration": "10 µM", "measurement": "inhibition", "value": "5.2%"}
{"Compound": "Cc1cc(NC(=O)c2cccc3cc(-c4cccc5[nH]nc(N)c45)ccc23)ccc1F", "target": "INSR", "observed": "enzyme activity", "mode": "inhibitor", "concentration": "0.1 µM", "measurement": "activity vs control", "value": "107%"}
{"Compound": "Nc1ncnc2occ(-c3ccc(NC(=O)Nc4cc(C(F)(F)F)ccc4F)cc3)c12", "target": "INSR", "observed": "cell-free assay", "concentration": "20 µM", "measurement": "remaining signal", "value": "3.2%"}
{"Compound": "CSc1cccnc1N1CCN(Cc2nc3ccccc3[nH]2)CC1", "target": "INSR", "observed": "cell-free assay", "technique": "competition with immobilised ligand", "concentration": "1 µM", "measurement": "remaining binding", "value": "85%"}
{"Compound": "O=C1NC(=O)c2cc(Nc3ccc(F)cc3)c(Nc3ccc(F)cc3)cc21", "target": "INSR", "observed": "cell-free assay", "concentration": "0.5 µM", "measurement": "remaining signal", "value": "98.3%"}
{"Compound": "CO[C@@H](C)c1c(Nc2ccc([C@H](N(C)C(=O)C3CCS(=O)(=O)CC3)C(F)(F)F)cc2)cnc2cc(Cl)nn12", "target": "INSR", "observed": "cell-free assay", "technique": "competition with immobilised ligand", "concentration": "1 µM", "measurement": "remaining binding", "value": "87%"}
{"Compound": "CN(C)C1CCN(CC#Cc2nn(C3CCCC3)c3nc(NCc4ccccc4)ncc23)C1 (stereo not drawn)", "target": "INSR", "observed": "enzyme activity", "mode": "inhibitor", "technique": "FRET", "concentration": "1 µM", "measurement": "inhibition", "value": "8%"}
{"Compound": "O=C(O)[C@H]1[C@H](Cn2nnc3ccccc3c2=O)CC[C@@H]1C(=O)c1ccc(OCCC2CCOCC2)cc1", "target": "INSR", "observed": "cell-free assay", "technique": "competition with immobilised ligand", "concentration": "1 µM", "measurement": "remaining binding", "value": "78%"}
{"Compound": "CCCS(=O)(=O)Nc1ccc(F)c(C(=O)c2c[nH]c3ncc(-c4ccc(Cl)cc4)cc23)c1F", "target": "INSR", "observed": "enzyme activity", "mode": "inhibitor", "concentration": "1 µM", "measurement": "inhibition", "value": "< 10%"}
{"Compound": "O=C(NS(=O)(=O)c1ccc(NCC2CCOCC2)c([N+](=O)[O-])c1)c1ccc(N2CCN(Cc3ccc(C(F)(F)F)cc3-c3ccc(Cl)cc3)CC2)cc1Oc1cnc2[nH]ccc2c1", "target": "INSR", "observed": "cell-free assay", "technique": "competition with immobilised ligand", "concentration": "1 µM", "measurement": "remaining binding", "value": "89%"}
{"Compound": "O=C(CSc1nc2nccnc2c(=O)n1CCc1ccccc1)Nc1nccs1", "target": "INSR", "observed": "enzyme activity", "mode": "inhibitor", "concentration": "10 µM", "measurement": "inhibition", "value": "5%"}
{"Compound": "COc1cc2c(Nc3ccc(Br)cc3F)ncnc2cc1OCC1CCN(C)CC1", "target": "INSR", "observed": "cell-free assay", "concentration": "0.5 µM", "measurement": "remaining signal", "value": "102%"}
{"Compound": "C[C@@H]1CN(c2cc(-c3nn(C)c4ccc(OC5(C)CC5)cc34)ncn2)C[C@H](C)O1", "target": "INSR", "observed": "cell-free assay", "technique": "competition with immobilised ligand", "concentration": "1 µM", "measurement": "remaining binding", "value": "100%"}
{"Compound": "O=C1Nc2ccc(Cl)cc2C1=Cc1cc(Cl)c(O)c(Cl)c1", "target": "INSR", "observed": "cell-free assay", "concentration": "0.5 µM", "measurement": "remaining signal", "value": "99.2%"}
{"Compound": "CC(C)c1ccc(NC(=O)c2cccs2)c(-c2nc3ccccc3[nH]c2=O)c1", "target": "INSR", "observed": "enzyme activity", "mode": "inhibitor", "concentration": "1 µM", "measurement": "activity vs control", "value": "91%"}
